IDH1 R132H inh – inhibitors of IDH1 R132H reductase, primary screen, biochemical, plate reader, single point; Isocitrate dehydrogenase [NADP] cytoplasmic (Homo sapiens), O75874; diaphorase/resazurin fluorescence, 60 min; inhibition, % at 10 µM; hit rate 0.18% among 70,000; AID 624101, 2012; in the data active means inhibition above about 34%; inconclusive means no clear call, values can overlap the other calls; inactive means below about 11%
Target sequence (O75874 whole entry R132H): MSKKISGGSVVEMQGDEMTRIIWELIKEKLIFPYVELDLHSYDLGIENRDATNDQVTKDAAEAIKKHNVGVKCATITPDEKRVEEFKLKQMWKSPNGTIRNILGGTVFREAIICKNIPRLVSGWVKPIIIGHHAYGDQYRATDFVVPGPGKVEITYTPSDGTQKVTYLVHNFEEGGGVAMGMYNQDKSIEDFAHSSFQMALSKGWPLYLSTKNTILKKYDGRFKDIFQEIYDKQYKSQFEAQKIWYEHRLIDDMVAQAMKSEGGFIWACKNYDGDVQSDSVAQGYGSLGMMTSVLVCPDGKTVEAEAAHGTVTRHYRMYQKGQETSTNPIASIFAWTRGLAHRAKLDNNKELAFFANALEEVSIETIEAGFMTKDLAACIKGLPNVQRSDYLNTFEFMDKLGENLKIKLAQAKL
T cruzi growth-1 – T. cruzi intracellular proliferation inhibitors, primary screen, cell-based, beta-gal Tulahuen parasites, NIH3T3 host, luminescence | T. cruzi beta-gal in NIH3T3, GalScreen luminescence, 90 h | inhibition, % at 8.34 µM | hit rate 5.9% among 77,000;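 active means mean inhibition above about 93%, with at least 55% of replicates each passing it, limit read from the data, passing the limit was not always enough; inconclusive means only one of those two conditions holds; inactive means neither condition holds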
Pf Dd2 growth – P. falciparum Dd2 growth inhibitors, primary screen, SYBR Green fluorescence, single dose replicates; 72 h; active compounds read low; activity change, % at 10 µM; hit rate 2.3% among 94,000; in the data active means activity change below about -80%; inconclusive means no clear call, values can overlap the other calls
KDM4C inh – inhibitors of GASC-1 (KDM4C) histone demethylase, primary screen, biochemical, single concentration HTS; hit rate 0.15% among 96,000; Lysine-specific demethylase 4C (Homo sapiens), Q9H3R0; inhibition, % at 12.5 µM; GST-KDM4C 2-372, H3K9me3 peptide, LANCE TR-FRET;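 active means mean replicate inhibition above about 25%, with at least 55% of replicates also reaching it, limit read from the data, passing the limit was not always enough; inconclusive means only one of those two conditions met; inactive means neither condition met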
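material = GST-tagged GASC-1 (JMJD2C) catalytic fragment, aa 2-372 | amount = enzyme final amount 10 nM | medium = HEPES buffer, pH 7.5, plus ascorbate | also added = H3K9me3 peptide substrate, Fe(II), 2-oxoglutarate | dosing = single dose | times = 30 min demethylation and 1 h detection at room temperature | detection = LANCE TR-FRET | read-out basis = Fall in 671/618 emission ratio as inhibition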
T cruzi growth-2 – T. cruzi intracellular proliferation inhibitors, confirmation, cell-based, NIH3T3 host, beta-gal parasite, luminescence, cherry-pick | shares compounds with T cruzi growth-1 | T. cruzi beta-gal in NIH3T3, GalScreen luminescence, 90 h | inhibition, % at 8.35 µM | hit rate 72% among 5,600 | AID 651739, 2012;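 active means mean replicate inhibition above about 95% and at least 55% of replicates individually reaching it, limit read from the data; inconclusive means only one of the two criteria is met; inactive means neither criterion is met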
T cruzi growth-3 – inhibitors of intracellular T. cruzi replication, confirmation, NIH3T3 host cells, beta-gal parasites, cherry-pick, set 2; shares compounds with T cruzi growth-1; T. cruzi beta-gal in NIH3T3, GalScreen luminescence, 90 h; inhibition, % at 2.09 µM; hit rate 21% among 5,600; AID 651740, 2012;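 active means mean inhibition above about 95%, with at least 55% of replicates also reaching it, limit read from the data; inconclusive means meets just one of the two conditions; inactive means meets neither condition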
NIH3T3 tox – cytotoxicity in mouse NIH/3T3 fibroblasts, confirmation, cytotoxicity control for T. cruzi proliferation inhibitor project, cell-based, cherry-pick, single point | shares compounds with T cruzi growth-1 | NIH/3T3 viability, CellTiter-Glo ATP luminescence, 90 h | cytotoxicity (signal decrease), % at 8.35 µM | hit rate 14% among 5,600 | AID 651742, 2012;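 active means mean signal decrease across replicates above about 35% based on untreated-well scatter, with enough replicates individually passing, limit read from the data; inconclusive means no rule stated though some were filed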
3T3 cytotox 2 – NIH/3T3 fibroblast cytotoxicity, confirmation, cytotoxicity control, cell-based, cherry-pick, single point, set 2; shares compounds with T cruzi growth-1; NIH/3T3 viability, CellTiter-Glo ATP luminescence, 90 h; inhibition, % at 24.9 µM; hit rate 56% among 5,600;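 active means mean loss of cell viability signal at or above a set limit, and enough replicates individually reaching it; inconclusive means meets only the mean limit or only the replicate share; inactive means meets neither condition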
Numbers stand for hits; – = inactive; ? = inconclusive; · = no result shown. Sampled rows, rich in hits. Any-hit rate of the full collection: about 5.8%.

SMILES | IDH1 R132H inh | T cruzi growth-1 | Pf Dd2 growth | KDM4C inh | T cruzi growth-2 | T cruzi growth-3 | NIH3T3 tox | 3T3 cytotox 2
COc1cc(NC(=O)CN(C)S(=O)(=O)c2cc(Cl)ccc2Cl)cc(OC)c1 | – | · | · | · | · | · | · | ·
C[C@@H]1CN([C@@H](C)CO)C(=O)c2cc(NS(=O)(=O)c3ccc(F)cc3)ccc2O[C@@H]1CN(C)S(=O)(=O)c1ccc(Cl)cc1 | – | 92 | – | – | 110 | – | – | 46
COc1cccc(S(=O)(=O)Nc2ccc3c(c2)[C@@H]2C[C@H](CC(=O)O)O[C@@H](CO)[C@@H]2O3)c1 | – | – | – | – | · | · | · | ·
O=S(=O)(c1ccccc1F)N1CCCCN2[C@H](C1)[C@H](c1ccc(-c3ccncc3)cc1)[C@@H]2CO | · | 96 | – | – | 112 | – | – | –
O=S(=O)(c1ccccc1F)N1CCCCN2[C@H](C1)[C@@H](c1ccc(-c3cccnc3)cc1)[C@@H]2CO | · | – | – | – | · | · | · | ·
COc1ccccc1C#Cc1ccc([C@H]2[C@H]3CN(C(=O)C4CCCC4)CCCCN3[C@H]2CO)cc1 | · | 114 | – | · | – | – | – | 54
C[C@H](CO)N1C[C@H](C)[C@H](CN(C)S(C)(=O)=O)Oc2c(NC(=O)CCCCCC(=O)Nc3ccccc3N)cccc2C1=O | · | · | – | – | · | · | · | ·
C[C@@H]1CCCCO[C@H](CN(C)CC2CCCCC2)[C@H](C)CN([C@H](C)CO)C(=O)c2cc(NC(=O)Nc3ccc(C(F)(F)F)cc3)ccc2O1 | – | ? | – | · | – | – | – | –
CCc1cnc(N2[C@H](C#N)[C@H](c3ccc(C#CC(C)C)cc3)[C@@H]2CO)s1 | · | 96 | – | – | 100 | 113 | – | –
C[C@H](CO)N1C[C@H](C)[C@H](CN(C)C(=O)c2ccc3c(c2)OCO3)Oc2cc(-c3ccccc3)ccc2S1(=O)=O | – | · | – | – | · | · | · | ·
O=[N+]([O-])c1ccccc1S(=O)(=O)N1CCN(S(=O)(=O)Cc2ccccc2)CC1 | – | · | · | · | · | · | · | ·
C[C@H]1CCCCO[C@H](CN(C)C(=O)Nc2cccc3ccccc23)[C@@H](C)CN([C@@H](C)CO)C(=O)c2cc(NS(=O)(=O)c3cccs3)ccc2O1 | · | 102.1 | – | – | – | – | – | –
CC1=C(C/C=N/NC(=O)c2ccc(C(=O)NO)cc2)C(C)(C)CCC1 | – | · | · | · | · | · | · | ·
CN(C)c1ccc2c(c1)[C@H]1C[C@H](CC(=O)NCc3ccc(Oc4ccccc4)cc3)O[C@@H](CO)[C@H]1O2 | – | 131.9 | – | – | 107.0 | 105.0 | – | ?
CCC(=O)N1CC2(C1)CN(Cc1ccc(Cl)cc1)[C@H](CO)c1[nH]c3cc(OC)ccc3c12 | · | · | ? | – | · | · | · | ·
O=C(C[C@H]1C[C@@H]2c3cc(NC(=O)C4CCOCC4)ccc3O[C@@H]2[C@@H](CO)O1)NCc1ccc(Oc2ccccc2)cc1 | – | 156 | – | – | – | – | – | –
C[C@@H]1CN([C@H](C)CO)S(=O)(=O)c2ccc(-c3cccc(F)c3)cc2O[C@@H]1CN(C)S(=O)(=O)c1ccccc1 | – | 114 | – | – | 97 | – | – | 54
C[C@H]1CCCCO[C@H](CN(C)C(=O)Nc2ccc(F)cc2)[C@@H](C)CN([C@@H](C)CO)C(=O)c2cc(NC(=O)c3ccccc3)ccc2O1 | – | 98.7 | – | – | – | – | – | ?
O=C(CSc1nc2ccccc2[nH]1)Nc1ccccc1-c1ccccc1 | – | · | · | · | · | · | · | ·
COc1ccc(-c2ccc([C@H]3[C@@H](C#N)N(C(=O)NC(C)C)[C@H]3CO)cc2)cc1 | · | 98 | – | – | 105 | 109 | – | 34
CCC(=O)Nc1cccc(NC(=O)COc2c(C)cc(C)cc2Br)c1 | – | · | · | · | · | · | · | ·
C[C@@H]1CN([C@@H](C)CO)S(=O)(=O)c2ccc(-c3ccccc3)cc2O[C@H]1CN(C)Cc1cccc(F)c1 | – | 122 | – | – | 99 | ? | 40 | 103
Cc1ccc(S(=O)(=O)CCSc2cccc(C(=O)Nc3ccccc3)c2)cc1 | – | · | · | · | · | · | · | ·
Oc1c(C(Nc2ccccn2)c2ccccn2)cc(Cl)c2cccnc12 (stereo not given) | – | · | · | · | · | · | · | ·
COc1cccc(C(=O)Nc2ccc3c(c2)C(=O)N(C)C[C@@H](OC)[C@H](C)CN(CCc2ccccc2)[C@@H](C)CO3)c1 | – | 92 | – | – | 108 | – | – | –
SMILES | IDH1 R132H inh | T cruzi growth-1 | Pf Dd2 growth | KDM4C inh | T cruzi growth-2 | T cruzi growth-3 | NIH3T3 tox | 3T3 cytotox 2
Cc1cc(NC(=O)CSc2nnc(-c3ccccc3)n2-c2ccc(F)cc2)ccc1Br | – | · | · | · | · | · | · | ·
C[C@H]1CCCCO[C@H](CN(C)C(=O)NC2CCCCC2)[C@@H](C)CN([C@@H](C)CO)C(=O)c2cc(NS(=O)(=O)c3ccccc3)ccc2O1 | · | 103.2 | – | – | – | – | – | –
COc1ccc(C#Cc2ccc([C@@H]3[C@@H](CO)N4CCCCN(Cc5ccncc5)C[C@H]34)cc2)cc1 | · | ? | – | – | 100.0 | ? | 89.3 | 105.0
O=C(C[C@H]1CC[C@@H]2[C@H](COC[C@@H](O)CN2Cc2ccccc2)O1)N[C@@H]1CCN(Cc2ccccc2)C1 | · | – | – | – | · | · | · | ·
O=S(=O)(c1ccc(F)cc1)N1CCCCN2[C@H](C1)[C@H](c1ccc(-c3ccccc3F)cc1)[C@@H]2CO | · | 108.1 | – | · | 104.7 | 105.0 | – | 101.7
Nc1c(C(=O)NCc2ccccc2)c2nc3ccccc3nc2n1CCO | – | · | · | · | · | · | · | ·
O=C(C[C@@H]1C[C@@H]2c3cc(NC(=O)c4ccc5c(c4)OCO5)ccc3O[C@@H]2[C@@H](CO)O1)NCc1cc(F)ccc1F | – | 99 | – | – | – | – | – | –
C[C@@H]1CN([C@H](C)CO)S(=O)(=O)c2ccc(C#CC(C)(C)O)cc2O[C@H]1CN(C)Cc1ccccc1 | · | – | – | · | · | · | · | ·
CN1c2ccc(-c3cccc(C#N)c3)cc2[C@@H]2[C@@H](CCN2C(=O)CC2CC2)[C@H]1CO | · | – | – | – | · | · | · | ·
C[C@@H]1CCCCO[C@@H](CN(C)Cc2ccc(C(F)(F)F)cc2)[C@@H](C)CN([C@@H](C)CO)C(=O)c2cc(N(C)C)ccc2O1 | · | 97 | – | – | 104 | – | – | 28
